A word on the IC50: it is the concentration that inhibits the measured activity by half.

Each structure is given as a SMILES string. Where only a bound is given, the exact number is not on record here.

What all share (assay type): functional, cell-based
In one assay the test system is A549. Put plainly: Antiproliferative activity against human A549 cells assessed as cell growth inhibition after 48 hrs by XTT assay. Conditions: A549, 48 h. The method in brief:
(§1)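 NB4 grown in RPMI 1640 with 10% FBS and penicillin/streptomycin, A549 and MCF-7 in DMEM, all at 37 °C and 5% CO2. Cells seeded at 1.5∙10⁴ (NB4) or 1.0∙10⁴ (A549, MCF-7) per well. Adherent lines dosed 24 h after plating, NB4 shortly after. Triplicate concentrations from 0.1 to 100, DMSO control at 0.5% v/v. After 48 h exposure, XTT added for 2 h. A450 minus A690 read, GI50 reported with SE.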
Background: Tetrazolium assays rely on reduction of a dye to a coloured formazan, in cell work by metabolically active cells.

In a further assay the test system is MCF7. Put plainly: Antiproliferative activity against human MCF7 cells assessed as cell growth inhibition after 48 hrs by XTT assay. Conditions: MCF7, 48 h. The method in brief: as §1
A short description of assay [1]: Antiproliferative activity against human NB4 cells assessed as cell growth inhibition after 48 hrs by XTT assay. Conditions: NB-4, 48 h. The method in brief:
as §1

For the compound `C=C(C(=O)c1ccc(OC)cc1)C(OC(=O)c1ccccc1)c1ccc(Cl)cc1Cl` (stereo unspecified), the IC50 was determined as 79.2 µM in the assay on A549, 26.8 µM with MCF7 and 9.7 µM in assay [1].

`COc1ccc(C(=O)/C(=C\c2ccccc2Cl)COC(=O)c2ccccc2)cc1`: the results for the 50% inhibitory concentration (IC50) (in the assay with A549; in the assay with MCF7; in assay [1]) were 52 µM, 36 µM and 20.1 µM, respectively.

For the compound `COc1ccc(C(=O)/C(=C/c2ccccc2Cl)CCOC(C)=O)cc1`, the values for the IC50 (in the assay with A549; in the assay with MCF7; in assay [1]) were over 100 µM, over 100 µM and 51.6 µM, respectively.

Regarding `COc1ccc(C(=O)/C(=C/c2ccc(C(F)(F)F)cc2)CC(C)C)cc1`, the figures for the concentration for half-maximal inhibition (IC50) (in the assay with A549; in the assay on MCF7; in assay [1]) were over 100 µM, over 100 µM and 12.6 µM, respectively.

As for `C=C(C/C(=C\c1ccccc1)C(=O)c1ccc(OC)cc1)C(=O)c1ccc(OC)cc1`, the figures for the IC50 (in the assay on A549; with MCF7; in assay [1]) were 22.9 µM, 7.4 µM and 7.4 µM, respectively.

As for `CCC(/C=C(\CCOC(C)=O)C(=O)c1ccc(OC)cc1)CC`, the half-inhibitory concentration (IC50) is over 100 µM with A549, over 100 µM with MCF7 and 91.1 µM in assay [1].

For the compound `COc1ccc(C(=O)/C(=C/c2ccc(Cl)cc2)CC(C)OC(C)=O)cc1` (stereo unspecified), the figures for the concentration for half-maximal inhibition (IC50) (in the assay on A549; in the assay with MCF7; in assay [1]) were 73.2 µM, over 100 µM and 62 µM, respectively.

As for `COc1ccc(C(=O)/C(=C/c2ccc(Cl)cc2Cl)CN(C)C(=O)c2ccccc2)cc1`, the IC50 in the assay on A549 turned out to be 32.4 µM; with MCF7, 39.7 µM; in assay [1], 24 µM.

As to `C=C(C/C(=C\c1ccc(C)cc1)C(=O)c1ccc(OC)cc1)C(=O)c1ccc(OC)cc1`, the values for the half-inhibitory concentration (IC50) (with A549; in the assay on MCF7; in assay [1]) were 43.8 µM, 26.9 µM and 11.4 µM, respectively.

As to `C=C(C(=O)c1ccc(OC)cc1)C(O)c1ccccc1F` (stereo unspecified), the IC50 with A549 amounted to 15.7 µM; with MCF7, 30.9 µM; in assay [1], 6.9 µM.

`C=C(C/C(=C\c1ccc(C)cc1)C(=O)c1ccccc1)C(=O)c1ccccc1`: the IC50 came out at 20.9 µM with A549, 15.9 µM in the assay on MCF7 and 7.6 µM in assay [1].

Regarding `COc1ccc(C(=O)/C(=C/c2ccc(Cl)cc2Cl)CCOC(C)=O)cc1`, the values for the IC50 (in the assay on A549; with MCF7; in assay [1]) were 69.2 µM, 83.4 µM and 34.8 µM, respectively.

With `COc1ccc(C(=O)/C(=C/c2ccc([N+](=O)[O-])cc2)CCOC(C)=O)cc1`, the 50% inhibitory concentration (IC50) (with A549; with MCF7; in assay [1]) was over 100 µM throughout.

Regarding `C=C(C/C(=C\c1ccc(OC(=O)c2ccccc2)cc1)C(=O)c1ccccc1)C(=O)c1ccccc1`, the IC50 was found to be 44.4 µM with A549, 61.6 µM in the assay with MCF7 and 8 µM in assay [1].

Turning to `COc1ccc(C(=O)/C(=C/C2CCCCC2)COC(=O)c2ccccc2)cc1`, the figures for the IC50 (with A549; with MCF7; in assay [1]) were 36 µM, 13.7 µM and 10.2 µM, respectively.

Consider `C=C(C(=O)c1ccc(OC)cc1)C(C)OC(=O)c1ccccc1` (stereo unspecified), for which the 50% inhibitory concentration (IC50) with A549 is over 100 µM; in the assay with MCF7 it was 14.5 µM; in assay [1], 15.7 µM.

Consider `COc1ccc(C(=O)/C(=C/c2c(F)c(F)c(F)c(F)c2F)CCOC(C)=O)cc1`, for which the figures for the IC50 (in the assay on A549; in the assay with MCF7; in assay [1]) were 58.1 µM, over 100 µM and 28.5 µM, respectively.

For `COc1ccc(C(=O)/C(=C/c2ccc(Cl)cc2Cl)CC2CCCCC2)cc1`, the concentration for half-maximal inhibition (IC50) in the assay with A549 is over 100 µM; in the assay with MCF7, over 100 µM; in assay [1], 48.9 µM.

With `COc1ccc(C(=O)/C(=C/c2c(F)c(F)c(F)c(F)c2F)CC(C)OC(C)=O)cc1` (stereo unspecified), the half-maximal inhibitory concentration (IC50) in the assay on A549 is 91.7 µM; with MCF7 it was over 100 µM; in assay [1] it was 49 µM.

In the case of `C=C(C(=O)c1ccc(OC)cc1)C(O)c1ccccc1Cl` (stereo unspecified), the IC50 stood at 28.5 µM in the assay on A549, 29.6 µM in the assay with MCF7 and 8.1 µM in assay [1].

On to `COc1ccc(C(=O)/C(=C/c2ccc(Cl)cc2)CC(C)C)cc1`, for which the figures for the IC50 (in the assay with A549; in the assay with MCF7; in assay [1]) were over 100 µM, over 100 µM and 12.1 µM, respectively.

As for `C/C=C(\COC(=O)c1ccccc1)C(=O)c1ccc(OC)cc1`, the IC50 with A549 is over 100 µM; in the assay on MCF7, 29.8 µM; in assay [1], 16.2 µM.

The record behind these values is ChEMBL document CHEMBL3421532, “Synthesis and antiproliferative activity of α-branched α,β-unsaturated ketones in human hematological and solid cancer cell lines” (Eur J Med Chem, 2015).
